Experimental data taken from ChEMBL document CHEMBL1154674, “Synthesis and evaluation of three 18F-labeled aminophenylbenzothiazoles as amyloid imaging agents” (J Med Chem, 2009).
One block for each compound: values may come before it.

What was measured:
Assay type in all cases: ADME, organism-based, Macaca mulatta
[1] = Drug level in normal rhesus monkey thalamus assessed as standard uptake value at 81.2 MBq, iv after 145 mins by microPET; conditions: in vivo
[2] = Drug level in normal rhesus monkey pons assessed as standard uptake value at 81.2 MBq, iv after 17.5 mins by microPET; conditions: in vivo
[3] = Drug level in normal rhesus monkey frontal cortex assessed as standard uptake value at 81.2 MBq, iv after 155 mins by microPET; conditions: in vivo
[4] = Drug level in normal rhesus monkey white matter assessed as standard uptake value at 81.2 MBq, iv after 10 mins by microPET; conditions: in vivo
[5] = Drug level in normal rhesus monkey white matter assessed as standard uptake value at 81.2 MBq, iv after 175 mins by microPET; conditions: in vivo
[6] = Drug level in normal rhesus monkey thalamus assessed as standard uptake value at 81.2 MBq, iv after 37.5 mins by microPET; conditions: in vivo, 0.625 h
[7] = Drug level in normal rhesus monkey cerebellum assessed as standard uptake value at 81.2 MBq, iv after 37.5 mins by microPET; conditions: in vivo, 0.625 h
Method in brief: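 One normal rhesus monkey, each tracer given iv via the vena saphena (81.2, 96.3 or 109.4 MBq), with 1 day between tracer injections. Dynamic brain μPET over 180 min used frames of 5 × 60 s, 5 × 120 s, 9 × 300 s and 12 × 600 s. Images were reconstructed by filtered back projection with a RAMP filter. Regional time-activity curves were expressed as SUV.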

[8] = Drug level in normal rhesus monkey parietal cortex assessed as standard uptake value at 96.3 MBq, iv after 155 mins by microPET; conditions: in vivo
[9] = Drug level in normal rhesus monkey thalamus assessed as standard uptake value at 96.3 MBq, iv after 4.5 mins by microPET; conditions: in vivo, 0.075 h
[10] = Drug level in normal rhesus monkey pons assessed as standard uptake value at 96.3 MBq, iv after 42.5 mins by microPET; conditions: in vivo
[11] = Drug level in normal rhesus monkey parietal cortex assessed as standard uptake value at 96.3 MBq, iv after 6 mins by microPET; conditions: in vivo, 0.1 h
[12] = Drug level in normal rhesus monkey parietal cortex assessed as standard uptake value at 96.3 MBq, iv after 10 mins by microPET; conditions: in vivo
[13] = Drug level in normal rhesus monkey frontal cortex assessed as standard uptake value at 96.3 MBq, iv after 4.5 mins by microPET; conditions: in vivo, 0.075 h
[14] = Drug level in normal rhesus monkey white matter assessed as standard uptake value at 96.3 MBq, iv after 12 mins by microPET; conditions: in vivo, 0.2 h
[15] = Drug level in normal rhesus monkey frontal cortex assessed as standard uptake value at 109.4 MBq, iv after 0.125 mins by microPET; conditions: in vivo, 7 s
[16] = Drug level in normal rhesus monkey frontal cortex assessed as standard uptake value at 109.4 MBq, iv after 0.625 mins by microPET; conditions: in vivo, 38 s
[17] = Drug level in normal rhesus monkey frontal cortex assessed as standard uptake value at 109.4 MBq, iv after 6.5 mins by microPET; conditions: in vivo
[18] = Drug level in normal rhesus monkey frontal cortex assessed as standard uptake value at 109.4 MBq, iv after 81 mins by microPET; conditions: in vivo, 1.35 h
[19] = Drug level in normal rhesus monkey thalamus assessed as standard uptake value at 109.4 MBq, iv after 22.5 mins by microPET; conditions: in vivo, 0.375 h
[20] = Drug level in normal rhesus monkey thalamus assessed as standard uptake value at 109.4 MBq, iv after 52.5 mins by microPET; conditions: in vivo, 0.875 h
[21] = Drug level in normal rhesus monkey cerebellum assessed as standard uptake value at 109.4 MBq, iv after 0.875 mins by microPET; conditions: in vivo, 52 s
[22] = Drug level in normal rhesus monkey frontal cortex assessed as standard uptake value at 109.4 MBq, iv after 123 mins by microPET; conditions: in vivo, 2.05 h
[23] = Drug level in normal rhesus monkey white matter assessed as standard uptake value at 109.4 MBq, iv after 0.875 mins by microPET; conditions: in vivo, 52 s
[24] = Drug level in normal rhesus monkey white matter assessed as standard uptake value at 109.4 MBq, iv after 4.5 mins by microPET; conditions: in vivo, 0.075 h
[25] = Drug level in normal rhesus monkey white matter assessed as standard uptake value at 109.4 MBq, iv after 22.5 mins by microPET; conditions: in vivo, 0.375 h
[26] = Drug level in normal rhesus monkey white matter assessed as standard uptake value at 109.4 MBq, iv after 27.5 mins by microPET; conditions: in vivo
[27] = Drug level in normal rhesus monkey parietal cortex assessed as standard uptake value at 109.4 MBq, iv after 6.5 mins by microPET; conditions: in vivo
[28] = Drug level in normal rhesus monkey cerebellum assessed as standard uptake value at 152.9 MBq, iv after 12 mins by microPET; conditions: in vivo, 0.2 h
Method in brief: (§1)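 One normal rhesus monkey received each tracer via the vena saphena, with 1 day between injections. Dynamic μPET ran 180 min for 18F tracers (5×60 s, 5×120 s, 9×300 s, 12×600 s) and 90 min for the 11C tracer (5×60 s, 5×120 s, 9×300 s, 3×600 s). Filtered back-projection reconstruction (RAMP filter) was used. Time-activity curves were drawn to give regional SUV.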

[29] = Drug level in normal rhesus monkey cerebellum assessed as standard uptake value at 152.9 MBq, iv after 37.5 mins by microPET; conditions: in vivo, 0.625 h; method in brief: as §1
[30] = Drug level in normal rhesus monkey white matter assessed as standard uptake value at 152.9 MBq, iv after 75 mins by microPET; conditions: in vivo, 1.25 h
[31] = Drug level in normal rhesus monkey thalamus assessed as standard uptake value at 152.9 MBq, iv after 1.5 mins by microPET; conditions: in vivo, 0.025 h
[32] = Drug level in normal rhesus monkey thalamus assessed as standard uptake value at 152.9 MBq, iv after 57.5 mins by microPET; conditions: in vivo
[33] = Drug level in normal rhesus monkey thalamus assessed as standard uptake value at 152.9 MBq, iv after 85 mins by microPET; conditions: in vivo
[34] = Drug level in normal rhesus monkey pons assessed as standard uptake value at 152.9 MBq, iv after 1.5 mins by microPET; conditions: in vivo, 0.025 h
[35] = Drug level in normal rhesus monkey pons assessed as standard uptake value at 152.9 MBq, iv after 4.5 mins by microPET; conditions: in vivo, 0.075 h
[36] = Drug level in normal rhesus monkey pons assessed as standard uptake value at 152.9 MBq, iv after 14 mins by microPET; conditions: in vivo
[37] = Drug level in normal rhesus monkey pons assessed as standard uptake value at 152.9 MBq, iv after 85 mins by microPET; conditions: in vivo
[38] = Drug level in normal rhesus monkey parietal cortex assessed as standard uptake value at 152.9 MBq, iv after 2.5 mins by microPET; conditions: in vivo
[39] = Drug level in normal rhesus monkey parietal cortex assessed as standard uptake value at 152.9 MBq, iv after 10 mins by microPET; conditions: in vivo

SUV [1]: 4.916
SUV [2]: 5.124
SUV [3]: 4.381
SUV [4]: 3.524
SUV [5]: 4.226
SUV [6]: 5.69
SUV [7]: 2.545
Compound: CNc1ccc2nc(-c3ccc([18F])cc3)sc2c1

SUV [8]: 1.23
SUV [9]: 1.93
SUV [10]: 1.7
SUV [11]: 2.16
SUV [12]: 2.26
SUV [13]: 1.64
SUV [14]: 1.31
Compound: CN(C)c1ccc2nc(-c3ccc([18F])cc3)sc2c1

SUV [15]: -0.06
SUV [16]: 1.15
SUV [17]: 5.35
SUV [18]: 4.41
SUV [19]: 5.55
SUV [20]: 5.41
SUV [21]: 3.51
SUV [22]: 4.13
SUV [23]: 1.16
SUV [24]: 2.62
SUV [25]: 3.04
SUV [26]: 3.2
SUV [27]: 5.31
Compound: Nc1ccc2nc(-c3ccc([18F])cc3)sc2c1

SUV [28]: 2.252
SUV [29]: 0.996
SUV [30]: 0.828
SUV [31]: 0.487
SUV [32]: 0.88
SUV [33]: 0.672
SUV [34]: 0.447
SUV [35]: 2.008
SUV [36]: 2.04
SUV [37]: 0.718
SUV [38]: 1.106
SUV [39]: 2.18
Compound: [11CH3]Nc1ccc(-c2nc3ccc(O)cc3s2)cc1 [PITTSBURGH COMPOUND B]
